From PMC10558795 (Redox Biology, 2023)
Where two headings read alike, the source gives them in different places.

Legend:
[1] = target: NRF2 ubiquitination (KYSE180) (Homo sapiens, UniProt Q16236, D77V); assay: NRF2-IP and ubiquitin western blotting in KYSE180 cells; format: cell-based; conditions: NRF2^Mut-KYSE180; PYR 10 μM, MIT 20 nM; presence or absence of MG132
How it was run: (§1)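 Cells treated with test compound, then with or without MG132 (10 μM), lysed in RIPA buffer. Lysate precleared on protein G agarose 1 h at 4 °C, then incubated with 1 μg anti-NRF2 antibody overnight at 4 °C with rotation. Immunocomplexes captured on protein G agarose 1.5 h at 4 °C, washed, boiled in 2X SDS loading buffer at 95 °C for 5 min, and immunoblotted for ubiquitin.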

[2] = test system: NQO1-YFP H1299 cells; assay: Cell viability; format: cell-based, human; conditions: Homo sapiens, NCI-H1299, read-out: Cell viability (IC50, μM)
How it was run: (§2)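 NQO1-YFP H1299 reporter cells (YFP in NQO1 intron 1, constitutive mCherry) were seeded 1000/well in 384-well plates and cultured overnight. Primary screen: 1 μM compound in 0.1% DMSO, one well each, with CDDO 200 nM and 0.1% DMSO controls. Retests used 10-point serial dilutions from 10 µM in triplicate, with brusatol control. Imaged at 0, 24, 48, 64 h (YFP = NRF2 activity, mCherry = viability); IC₅₀ by curve fit.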

[3] = test system: global translation; assay: Protein synthesis assay; format: cell-based, human; conditions: KYSE70; PYR 10 μM, MIT 20 nM; CHX positive control
How it was run: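 KYSE70 cells (37 °C, 5% CO₂) seeded at 2000 cells/well in 96-well plates; exposed to test compound or cycloheximide (positive control) in triplicate. Global translation measured with a commercial protein synthesis assay kit per manufacturer's protocol; cells imaged on a high-content imager.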

[4] = target: NRF2 ubiquitination (KYSE450) (Homo sapiens, UniProt Q16236); assay: NRF2-IP and ubiquitin western blotting in KYSE450 cells; format: cell-based; conditions: NRF2^WT-KYSE450; PYR 10 μM, MIT 20 nM; only in the presence of MG132
NRF2 ubiquitination (KYSE450), sequence (Q16236 whole entry): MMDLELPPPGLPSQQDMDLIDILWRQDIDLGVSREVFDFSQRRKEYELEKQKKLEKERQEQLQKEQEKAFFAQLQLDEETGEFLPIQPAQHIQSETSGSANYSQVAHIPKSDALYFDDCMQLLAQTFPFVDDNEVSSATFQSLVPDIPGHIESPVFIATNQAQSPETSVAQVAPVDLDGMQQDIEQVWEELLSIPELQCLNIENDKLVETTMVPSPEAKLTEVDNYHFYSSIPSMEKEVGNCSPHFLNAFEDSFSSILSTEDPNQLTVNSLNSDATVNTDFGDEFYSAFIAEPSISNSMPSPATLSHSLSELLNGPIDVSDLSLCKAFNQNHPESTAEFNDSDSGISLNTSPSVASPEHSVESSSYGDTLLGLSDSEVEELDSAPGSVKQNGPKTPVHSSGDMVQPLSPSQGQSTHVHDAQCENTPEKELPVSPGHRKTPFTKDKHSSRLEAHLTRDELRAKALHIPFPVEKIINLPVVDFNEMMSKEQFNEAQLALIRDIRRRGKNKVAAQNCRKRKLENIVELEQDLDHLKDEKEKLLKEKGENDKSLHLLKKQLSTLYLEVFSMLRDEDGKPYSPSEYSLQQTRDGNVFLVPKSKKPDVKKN
How it was run: as §1

[5] = test system: NRF2 activity (NQO1-YFP signal, CDDO-activated); assay: High-throughput screen and dose response: NRF2 activity; format: cell-based, human; conditions: Homo sapiens, NCI-H1299, read-out: NRF2 inhibition (IC50, μM)
How it was run: as §2

[6] = humans, 50 mg/day, p.o., 3 weeks; cited from earlier work
[7] = test system: Sox2CreER;LSL-Nrf2^E79Q/+ mice; assay: Therapeutic effect on the NRF2^high esophageal phenotype in Sox2CreER; format: in vivo, mouse
How it was run: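 Sox2CreER;LSL-Nrf2^E79Q/+ mice induced with tamoxifen (75 mg/kg/day i.p., 5 days), then given oral test compound in N-methyl-2-pyrrolidone:PEG300 (1:9). Part of forestomach resected at Week 1; rest of forestomach and esophageal epithelium taken at Week 3 sacrifice, with BrdU 50 mg/kg i.p. 2 h before. Analysis by Western blotting, H&E, and IHC (DAB, no-primary-antibody controls).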

[8] = test system: NRF2 expression in Nrf2^WT MEEC; assay: NRF2 expression in mouse esophageal epithelial cells; format: cell-based
How it was run: (§3)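 Nuclear and cytosolic fractions prepared with an extraction kit, or whole-cell lysates in RIPA buffer. Proteins separated by SDS-PAGE, transferred to nitrocellulose, blocked and probed with primary antibody overnight at 4 °C. Chemiluminescence detected on film and quantified by densitometry; band data as mean ± SD, Student's t-test.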

[9] = test system: NRF2 and NQO1 expression in NRF2^Mut-KYSE70 cells; assay: Western blotting of NRF2 and NQO1 expression in KYSE70 cells; format: cell-based, human; conditions: KYSE70 cells
How it was run: as §3

[10] = test system: STAT3; assay: pSTAT3 and STAT3 expression in KYSE70 cells; format: cell-based, human; conditions: up to 10 μM
How it was run: as §3

[11] = Pharmacokinetics of PYR in mice, i.p.; format: in vivo; conditions: 30 mg/kg/day; extrapolated from literature Cmax
[12] = test system: NFE2L2 mRNA and NRF2 target genes; assay: qPCR of NFE2L2 mRNA and NRF2 target genes; format: cell-based, human
How it was run: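 Gene expression quantified by real-time PCR using gene-specific primers and TaqMan probes on a 96-well real-time PCR system.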

[13] = target: NRF2 ubiquitination (KYSE70) (Homo sapiens, UniProt Q16236, W24C); assay: NRF2-IP and ubiquitin western blotting in KYSE70 cells; format: cell-based; conditions: NRF2^Mut-KYSE70; PYR 10 μM, MIT 20 nM; presence or absence of MG132
NRF2 ubiquitination (KYSE70), sequence (Q16236 whole entry W24C): as the sequence (Q16236 whole entry) above, with W24C counted along it
How it was run: as §1

[14] = mice, i.p., cited from earlier work
[15] = test system: NRF2 expression in NRF2^WT-KYSE450 cells; assay: NRF2 expression in KYSE450 cells; format: cell-based, human
How it was run: as §3

[16] = target: NRF2 (NRF2^WT-KYSE450) (Homo sapiens, UniProt Q16236); assay: CHX chase analysis of NRF2 half-life in KYSE450 cells; format: cell-based; conditions: PYR 10 μM, MIT 20 nM
NRF2 (NRF2^WT-KYSE450), sequence (Q16236 whole entry): as the sequence (Q16236 whole entry) above
How it was run: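 Cells were grown in RPMI1640 GlutaMAX with 10% FBS and 1% penicillin/streptomycin at 37 °C, 5% CO₂. They were pre-incubated 4 h with test compound, then given 200 μg/ml cycloheximide to block protein synthesis. Cells were harvested at set time points after cycloheximide. Total lysates were run on SDS-PAGE and blotted for NRF2 and GAPDH, and band densities were used to calculate NRF2 half-life.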

[17] = test system: KYSE70 cells; assay: High-content cytotoxicity screen; format: cell-based, human; conditions: Homo sapiens, KYSE-70, 72 h, read-out: Cell proliferation (IC50, μM)
How it was run: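 Cells were seeded at 1200/well in 384-well plates and cultured overnight. Test compound was added at […] serial dilution from 10 µM, in triplicate, for 3 days. Controls were 0.1% DMSO (negative), 30 µM benzethonium chloride and 0.1% Triton X-100 added just before staining (positive). Cells were stained with 0.5 µg/ml Hoechst and 100 nM YOYO1, four 4× images per well. Normalized total-cell and dead-cell percentages were fitted for IC₅₀.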

[18] = test system: adult wild-type mice; assay: Dose-finding experiment in adult wild-type mice; format: in vivo, mouse
How it was run: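 Adult wild-type mice, n = 5 per group, dosed orally once daily for 4 weeks with test compound dissolved in N-methyl-2-pyrrolidone:PEG300 (1:9). Grooming, physical strength, movement and body weight tracked during dosing; blood collected for complete blood count, analysed by ANOVA.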

[19] = PYR given after tamoxifen induction

NRF2 ubiquitination (KYSE180), sequence (Q16236 whole entry D77V): as the sequence (Q16236 whole entry) above, with D77V counted along it

CCc1nc(N)nc(N)c1-c1ccc(Cl)cc1 [PYR, Pyrimethamine]
NRF2 ubiquitination [1]: promoted NRF2 ubiquitination
IC50 [2]: 1.17 µM
Global translation [3]: Neither PYR (10 μM) nor MIT (20 nM) inhibited global translation
NRF2 ubiquitination [4]: slightly promoted NRF2 ubiquitination
IC50 [5]: 0.23 µM
Cmax [6]: 8.28 µM
NRF2^high esophageal phenotype ([7]; 30 mg/kg/day, p.o.): effectively inhibited
Toxicity ([7]; 30 mg/kg/day, p.o.): no observed toxicity
Expression of NRF2 and its target genes (HMOX1 and AKR1C3) in the esophageal epithelium [7, 19]: significantly inhibited the expression
NQO1, GCLC and GCLM expression in the esophageal epithelium [7, 19]: inhibited, yet without statistical significance
NRF2 expression in the forestomach [7, 19]: significantly inhibited
NRF2 expression [8]: upregulated NRF2 expression
Expression of nuclear NRF2 and cytoplasmic NQO1 [9]: inhibited the expression of nuclear NRF2 and cytoplasmic NQO1 in a dose- and time-dependent manner
pSTAT3 and STAT3 expression [10]: did not significantly inhibit
Concentration expected in mouse tissues [11]: ~10 µM
NFE2L2 mRNA and NRF2 target genes (AKR1B10, AKR1C2, AKR1C3, PGD, SLC7A11, TKT) by qPCR [12]: downregulation
NRF2 ubiquitination [13]: promoted NRF2 ubiquitination
Cmax ([14]; 12.5 mg/kg): 8.04 µM
Cmax ([14]; 25 mg/kg): 18.5 µM
Cmax ([14]; 50 mg/kg): 35.8 µM
Cmax ([14]; 75 mg/kg): 28.2 µM
NRF2 expression [15]: upregulated NRF2 expression
Effect on NRF2 half-life [16]: not changed
IC50 [17]: > 10 µM
Myelosuppression (complete blood count) ([18]; 30 mg/kg/day): not myelosuppressive
Myelosuppression (complete blood count) ([18]; 60 mg/kg/day, p.o., 4 weeks): resulted in myelosuppression including leukopenia and lymphopenia
Impact on body weight and general health ([18]; 15, 30 and 60 mg/kg/day, p.o., 4 weeks): did not observe any negative impact
